Compounds with a hit are over-represented: about 5.4% of the library has one in this group of screens.
DAT uptake mod: modulates human dopamine transporter uptake under cocaine | LLC-PK1 hDAT cells, [14C]-dopamine uptake with cocaine IC80; actives deviate in either direction | 110,000 compounds, 1.3% hits | Q01959 | B-score at 10 µM;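 active = Z score or B-score, a plate-position-corrected score, falls beyond the plate's 99.7% confidence bounds, in either direction; inactive = both scores lie inside the 99.7% bounds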
Target sequence (Q01959 whole entry, looked up): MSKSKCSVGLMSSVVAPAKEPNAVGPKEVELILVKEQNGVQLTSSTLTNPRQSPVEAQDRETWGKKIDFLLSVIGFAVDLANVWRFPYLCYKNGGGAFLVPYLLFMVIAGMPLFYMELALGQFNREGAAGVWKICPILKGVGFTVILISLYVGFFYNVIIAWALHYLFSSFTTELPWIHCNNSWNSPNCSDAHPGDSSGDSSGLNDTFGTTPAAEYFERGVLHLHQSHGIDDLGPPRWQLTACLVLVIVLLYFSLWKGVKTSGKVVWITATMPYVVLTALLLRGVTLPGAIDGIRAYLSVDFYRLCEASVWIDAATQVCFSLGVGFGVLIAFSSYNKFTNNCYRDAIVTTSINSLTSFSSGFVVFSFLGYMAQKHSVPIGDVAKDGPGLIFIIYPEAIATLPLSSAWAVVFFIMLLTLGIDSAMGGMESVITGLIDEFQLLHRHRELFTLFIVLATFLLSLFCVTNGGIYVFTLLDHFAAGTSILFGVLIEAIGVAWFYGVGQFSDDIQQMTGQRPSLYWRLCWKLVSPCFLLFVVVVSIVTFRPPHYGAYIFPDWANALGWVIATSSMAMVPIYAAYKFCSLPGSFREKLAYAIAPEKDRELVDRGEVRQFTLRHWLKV
Cav32 inh: blocks human Cav3.2 T-type calcium channel; O95180; Cav3.2-expressing cells, Fluo-4 calcium fluorescence FDSS; stronger effect = lower value; B-score at 10 µM; 100,000 compounds, 4% hits; AID 449739;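 active = single-dose well whose peak fluorescence ratio is a statistical outlier from its plate by either plate-standardised score or position-corrected B-score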
EphB4 ephrin blk: blocks human EphB4 binding to ephrin-B2; P54760; EphB4 LBD / TNYL-RAW-Alexa532 peptide, fluorescence polarization; inhibition, % at 7 µM; 97,000 compounds, 0.15% hits;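 active = inhibition above the screen-wide mean inhibition plus 3 SD, cut at about 15% in these data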
HIV Rev-RRE inh: HIV Rev-RRE protein-RNA interaction inhibition; P05866; Rev peptide-RRE RNA binding, FRET; inhibition, % at 8 µM; 97,000 compounds, 0.79% hits;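 active = inhibition above the screen-wide mean plus 3 SD, cut at about 35% in these data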
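Assay system: Rev peptide and RRE RNA, both fluorescently labelled; times: 5 min preincubation and 15 min binding, 25 °C; detection: FRET, ex 480 nm, em 540 and 671 nm; read-out basis: % inhibition from 671/540 nm acceptor-to-donor ratio, scaled between controls; benchmarks: DMSO low control, neomycin B high control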
Large screens that a line does not name were inactive; [ ] = another dose, or the depositor's remark.

CCCCn1c(SCC(=O)N2CCC(C)CC2)nc2cc(S(N)(=O)=O)ccc21	DAT uptake mod 3.28
O=C(c1ccc([N+](=O)[O-])cc1)N(Cc1ccc(Cl)cc1Cl)N1C(=O)CCCC1=O	none
Cc1ccccc1N(CC(=O)N/N=C/c1ccc(F)cc1)C(=O)c1ccccc1	Cav32 inh -5.58
Cc1cccc(Oc2sc(C(=O)c3ccccc3)c(N)c2C#N)c1	none
COc1ccc(-c2nnn(CC(=O)N(Cc3ccccc3Cl)C(C(=O)NCC3CCCO3)c3ccco3)n2)cc1 (stereo unspecified)	none
Cn1c(N)cc(=O)n(Cc2ccccc2)c1=O	none (no result: EphB4 ephrin blk, HIV Rev-RRE inh)
CN1CCN(C(=O)c2ccc3c(=O)n(CCc4ccccc4)c(=S)[nH]c3c2)CC1	none (no result: DAT uptake mod, Cav32 inh)
Cc1nnc(C)n1/N=C/c1cc(Br)ccc1O	none
Cc1ccc(C(=O)Nc2cc3c(oc2=O)CCCC3=O)cc1	none
Cc1cc(C(=O)NC2CCCc3ccccc32)no1 (stereo unspecified)	none (no result: EphB4 ephrin blk, HIV Rev-RRE inh)
CCOC(=O)N1CCN(S(=O)(=O)c2ccc(C)cc2)C1c1ccccc1 (stereo unspecified)	Cav32 inh -4.1
COc1ccccc1C(c1nnnn1CCc1ccccc1)N1CCN(c2ccccc2)CC1 (stereo unspecified)	Cav32 inh -5.9
CC(=O)CSc1nnc(-c2ccncc2)n1C	none
Cc1[nH]c2ccccc2c1/C=N/Nc1ccc([N+](=O)[O-])cc1S(=O)(=O)Nc1ccc(Cl)cc1	HIV Rev-RRE inh 40.5
O=C(NC1CCCCCC1)c1ccc(S(=O)(=O)NCc2ccco2)cc1	none
Cc1ccc(/C=C2\CCC3=C2OC(N)=C(C#N)C3c2ccc(C)cc2)cc1 (stereo unspecified)	Cav32 inh -6.5, HIV Rev-RRE inh 138[fluorescence artefact?]
CCCN(CCC)C1=N/C(=C\c2ccco2)C(=O)N1c1ccccc1	Cav32 inh -4.92
Cc1ccc(-c2csc(N(C)C(=O)c3c(C)nn(-c4ccccc4)c3Cl)n2)cc1	none
O=C(COc1ccccc1)NC(NC(=S)Nc1ccccc1O)C(Cl)(Cl)Cl (stereo unspecified)	DAT uptake mod -3.7, Cav32 inh -7.9
Cc1nnc(C)n1/N=C/c1cc(Br)cc(Br)c1O	Cav32 inh -9.6
C(=N\N1CCN(C2c3ccccc3-c3ccccc32)CC1)/c1ccncc1	none (no result: Cav32 inh)
CC(=O)Nc1ccc(S(=O)(=O)N2CCC(n3cnc4cc(F)ccc43)CC2)cc1	none
CCOC(=O)C(NC(C)=O)(N1CCOCC1)C(F)(F)F (stereo unspecified)	DAT uptake mod 1.8
Cc1cccc(-c2nsc(SCC(=O)NCc3ccco3)n2)c1	Cav32 inh -3.93
COc1ccc2c(c1)c(=O)oc1cc(OCC(=O)N3CCc4ccccc4C3)ccc12	none
Cc1cccc(C)c1-n1c(C)cc(/C=N/NC(N)=S)c1C	Cav32 inh -5.91
O=C(CSc1nnc(C2CC2)n1Cc1ccccc1)N1CCN(S(=O)(=O)c2ccccc2)CC1	DAT uptake mod -7.41 (no result: Cav32 inh)
Cc1ccc(NC(=S)NC(NC(=O)c2ccccc2C)C(Cl)(Cl)Cl)c(C)c1 (stereo unspecified)	Cav32 inh -7.11
CC1CCCC(N2C(=O)NC(NC(=O)c3ccco3)(C(F)(F)F)C2=O)C1C (stereo unspecified)	none
O=C(NC(=S)Nc1nc2c(s1)CSc1ccccc1-2)c1ccccc1	none
N#CC(C(=O)NCc1ccccc1)c1nc2ccccc2nc1N1CCCC1 (stereo unspecified)	Cav32 inh -6, HIV Rev-RRE inh 62
Cc1[nH]c2ccccc2c1SCC(=O)O	none
CCOc1ccc2[nH]c(=O)c(CN(Cc3nnnn3Cc3ccco3)C3CCCCC3)cc2c1	HIV Rev-RRE inh 60.1
Cc1nc2cc(-c3cccc(F)c3)nn2c(C)c1CCC(=O)NC(C)CCc1ccco1 (stereo unspecified)	Cav32 inh -5.48
CCC(C(=O)NC1CCCC1)N(Cc1ccco1)C(=O)Cn1nnc(-c2ccc(C)cc2)n1 (stereo unspecified)	Cav32 inh -3.67
O=C1CC(O)(C(F)(F)F)Oc2c1ccc1ccccc21 (stereo unspecified)	DAT uptake mod -3.5, Cav32 inh -4.25
COc1ccccc1CC(=O)N1CCN(c2cccc(C(F)(F)F)c2)CC1	Cav32 inh -4.8
Cc1noc(C)c1COc1cccc(C(=O)NCc2ccccc2Cl)c1	none
Cc1cccc(NS(=O)(=O)c2ccc(C3CCCCC3)cc2)c1	Cav32 inh -4.5
CCOC(=O)C1=C(O)/C(=C/c2ccc(C)o2)SC1=NC(=O)c1ccccc1C	HIV Rev-RRE inh 69 (no result: DAT uptake mod, Cav32 inh)
CC1CCN(C(=O)Cn2c(=O)n(Cc3ccc4c(c3)OCO4)c(=O)c3ccccc32)CC1	none
Cc1cccc2cc(CN(Cc3ccccc3)C(=O)c3cccc(F)c3)c(Cl)nc12	none
O=C(NCc1ccc2c(c1)OCO2)C1CCC(CNS(=O)(=O)c2cccc3nsnc23)CC1 (stereo unspecified)	none
Cn1c(=O)[nH]c(=O)c2c1nc(Br)n2Cc1ccccc1Cl	none
COC(=O)c1ccccc1NC(=S)NC(NC(=O)c1ccccc1[N+](=O)[O-])C(Cl)(Cl)Cl (stereo unspecified)	Cav32 inh -8.46
COc1cc(/C=N/N2CCN(C3c4ccccc4-c4ccccc43)CC2)ccc1O	DAT uptake mod -1.8
CCn1cc(C(=O)N2CCN(c3cccc(Cl)c3)CC2)c2cc(OC)c(OC)cc2c1=O	none
CN(c1ccc(Cl)cc1)c1cc(=O)n(C)c2ccccc12	DAT uptake mod 3.1, EphB4 ephrin blk 120[fluorescence artefact?]
COc1ccc(CC(=O)NC(C)c2nnc(SCCOc3ccc(OC)cc3)n2C)cc1 (stereo unspecified)	none
O=C1CCCc2c1[nH]c1c(Br)cccc21	none
CC(C)N(C(=O)CSc1nc2ccccc2n1Cc1ccccc1)C(C)C	none
CCCCCCNC(=O)C(C#N)c1nc2ccccc2nc1N1CCCC1 (stereo unspecified)	Cav32 inh -7.1
CCC1(CC)C(=O)C2=C3C1[C@H](C(=O)OC)C=C(C(=O)OC)C[C@H]3n1c(=O)n(-c3ccccc3)c(=O)n1[C@H]2C (stereo partly specified)	none (no result: EphB4 ephrin blk, HIV Rev-RRE inh)
CCCn1c(CN2CCN(c3cccc(Cl)c3)CC2)nc2c1c(=O)n(C)c(=O)n2C	Cav32 inh -4.8
O=C(C1CCN(S(=O)(=O)N2CCOCC2)CC1)N1CCN(c2ccccc2)CC1	none
CCCN(CCC)S(=O)(=O)c1ccc(C(=O)N2CCOCC2)cc1	none
Cc1nn2c([nH]c(=O)c3ccccc32)c1C=O	none
CN(C)C=Nc1c(Br)cc(Br)c2nonc12	Cav32 inh -4.2, HIV Rev-RRE inh 68[fluorescence artefact?]
CC(C)CCNC(=O)C12CN(Cc3ccccc3)CC1C(c1cccc([N+](=O)[O-])c1)=NO2 (stereo unspecified)	Cav32 inh -4.7
COc1cccc2sc(Nc3nnc(-c4cccs4)o3)nc12	Cav32 inh -5.6
CCNc1nc(SCc2ccccc2)nc(N2CCOCC2)n1	Cav32 inh -4.9
O=[N+]([O-])c1cccc(/C=C/c2nc(C=Nc3ccc4ccccc4c3)c(O)o2)c1	HIV Rev-RRE inh 48.5 (no result: DAT uptake mod, Cav32 inh)

Assay outcomes from PubChem BioAssay.
